# Article PMC6412122 (Nucleic Acids Research, 2019)
# Target: T1, HNA polymerase T6G12_I521L (Thermococcus gorgonarius, UniProt P56689, A485L/A681S/D141A/D669Q/E143A/E609K/E664Q/E730G/I521L/I610M/K659Q/K671H/K674R/L704P/Q665P/R668K/T676R/V589A/V93Q)
# T1 sequence (P56689 1-773 V93Q/D141A/E143A/A485L/I521L/V589A/E609K/I610M/K659Q/E664Q/Q665P/R668K/D669Q/K671H/K674R/T676R/A681S/L704P/E730G): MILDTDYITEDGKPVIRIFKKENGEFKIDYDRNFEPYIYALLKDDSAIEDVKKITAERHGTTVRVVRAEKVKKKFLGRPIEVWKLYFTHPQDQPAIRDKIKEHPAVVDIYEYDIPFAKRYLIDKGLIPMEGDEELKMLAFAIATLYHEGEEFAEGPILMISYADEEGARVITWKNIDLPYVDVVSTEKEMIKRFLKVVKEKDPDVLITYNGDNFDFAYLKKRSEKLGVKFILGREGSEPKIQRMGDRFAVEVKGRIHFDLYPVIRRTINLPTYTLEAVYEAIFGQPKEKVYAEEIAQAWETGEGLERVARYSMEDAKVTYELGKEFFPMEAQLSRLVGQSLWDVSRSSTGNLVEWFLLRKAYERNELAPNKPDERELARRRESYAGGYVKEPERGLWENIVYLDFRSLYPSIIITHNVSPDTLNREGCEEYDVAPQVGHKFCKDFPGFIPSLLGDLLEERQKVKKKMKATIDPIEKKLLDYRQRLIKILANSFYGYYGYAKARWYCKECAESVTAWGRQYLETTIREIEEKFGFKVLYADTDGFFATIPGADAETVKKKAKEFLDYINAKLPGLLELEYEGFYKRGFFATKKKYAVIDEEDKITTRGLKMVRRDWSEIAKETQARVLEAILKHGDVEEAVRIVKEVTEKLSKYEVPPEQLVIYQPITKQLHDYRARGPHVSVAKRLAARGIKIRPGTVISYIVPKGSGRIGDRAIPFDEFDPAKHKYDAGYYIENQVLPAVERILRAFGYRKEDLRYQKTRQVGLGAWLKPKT
# Format: biochemical
# Conditions: global fitting, k3 fitted; duplex P2T3, 50°C
# Outline: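 Quench-flow at 50 °C: enzyme with P2T3 in 2× Thermopol mixed with nucleotide plus MgSO4 (1 mM extra Mg2+ final). Nucleotide 1.6–100 µM, 4–5 levels; ageing 5 ms–60 s. Quenched with 0.3 M EDTA; 18% denaturing PAGE; duplicates. Active enzyme level set by active-site titration (50 ms dTTP pulse, quadratic fit). Global Matlab least-squares fit; k3 refitted fixed at 0.01 or 0.02 s−1; SD from covariance matrix.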
compound,measurement,value
Cc1cn([C@@H]2CO[C@H](COP(=O)(O)OP(=O)(O)OP(=O)(O)O)[C@@H](O)C2)c(=O)[nH]c1=O [hTTP],k2 = kpol,0.62 ± 0.13 s⁻¹
same,k3,0.028 ± 0.002 s⁻¹
